Experimental data gathered from unrelated publications.
Compare with care: the assays were run in different laboratories.
Target: Adenosine receptor A2a (ADORA2A, Homo sapiens, UniProt P29274)

SMILES	effect on	method	tested at	setting	inhibition [%]
COc1cc(NC(C)=O)c(Cl)cc1C(=O)Nc1nccs1	cell-free assay		10 µM		39.7
C#CCNc1nc(Cl)nc2c1ncn2[C@H]1[C@H](O)[C@H](O)[C@]2(C(=O)NC)C[C@H]12	ligand displacement	radioligand	10 µM	cell membranes	23
O=C(Nc1ccc(S(=O)(=O)N2CCC(Cl)CC2)cc1)c1ccc([N+](=O)[O-])o1	ligand displacement	radioligand	10 µM		8
O=C(c1ccc(F)cc1)N(Cc1ccccc1)C1CCCCC1	cell-free assay		10 µM		5
CC(C)(C)OC(=O)N1CCN(CC(=O)Nc2ccc3oc(-c4ccco4)nc3c2)CC1	ligand displacement	radioligand	10 µM	cell membranes	25
CCN(Cc1ccccc1C(F)(F)F)C(=O)C1CCN(S(=O)(=O)c2ccc3[nH]ncc3c2)CC1	ligand displacement	radioligand	10 µM		3
Nc1nc[nH]c(=O)c1Cl	ligand displacement	radioligand	30 µM	cell membranes	23
C=CN1CCCn2c1nc1c2c(=O)n(C)c(=O)n1C	ligand displacement	radioligand	10 µM	cell membranes	29
c1coc(-c2nc3ccc(CN4CCCCC4)cc3o2)c1	ligand displacement	radioligand	10 µM	cell membranes	5
Ic1cccc2cnccc12	ligand displacement	radioligand	10 µM		8
c1ccc(N2CCN(CCc3ccc4oc(-c5ccco5)nc4c3)CC2)cc1	ligand displacement	radioligand	10 µM	cell membranes	3
O=C1N=C(N2CCCCN2)S/C1=C\c1ccc(F)cc1O	ligand displacement	radioligand	10 µM		10
